# Assay results of several laboratories.
# Lines come from different studies, so protocols differ.
# Target: Glycogen synthase kinase-3 alpha (GSK3A, Homo sapiens, UniProt P49840)
SMILES,assay,system,conditions,endpoint,value
N#CCCc1ccc2c(c1)-c1[nH]c3ccc([N+](=O)[O-])cc3c1CC(=O)N2,cell-free assay,,0.5 µM,remaining signal,0.804%
CCN(CC)CCNC(=O)c1c(C)[nH]c(/C=C2\C(=O)Nc3ccc(F)cc32)c1C,"enzyme activity, inhibitor",,0.3 µM,inhibition,2%
Cc1c(NC(=O)c2cc(C(N)=O)nc3cc(F)ccc23)c(C(F)(F)F)nn1Cc1ccc(C(C)(C)C)cc1,"cell-free assay, competition with immobilised ligand",,1 µM,remaining binding,98%
CC(C)(O)[C@H]1CC[C@H](Nc2ccc3ncc(-c4cccc(C(F)(F)F)c4)n3n2)CC1,"enzyme activity, inhibitor",,1 µM,remaining activity,90%
O=C(Nc1cnn(-c2csc(C(=O)NC3COC3)c2)c1)Nc1c(F)cccc1Cl,"enzyme activity, inhibitor",,5 µM,remaining activity,93.5%
O=C(O)[C@@H]1[C@@H](Cn2nnc3ccccc3c2=O)CC[C@H]1C(=O)c1ccc(OCCC2CCOCC2)cc1,"cell-free assay, competition with immobilised ligand",,1 µM,remaining binding,93%
CC(C)(C)c1nc(-c2cccc(NS(=O)(=O)c3c(F)cccc3F)c2F)c(-c2ccnc(N)n2)s1,"enzyme activity, inhibitor, radiometric",,1 µM,remaining activity,97%
O=C(Nc1cnn(-c2csc(C(=O)NC3COC3)c2)c1)Nc1ccccc1Cl,"enzyme activity, inhibitor",,5 µM,remaining activity,97.4%
Cc1cc(-n2nc(Cc3cc(F)cc(C(F)(F)F)c3)nc2C)ccc1C(N)=O,"cell-free assay, competition with immobilised ligand",,1 µM,remaining binding,97%
CCCS(=O)(=O)Nc1ccc(F)c(C(=O)c2c[nH]c3ncc(-c4ccc(Cl)cc4)cc23)c1F,"enzyme activity, inhibitor",,1 µM,inhibition,< 10%
C=CC(=O)Nc1cc(Nc2nccc(Nc3cc(Cl)c(F)cc3C(C)(C)O)n2)c(OC)cc1N1CC[C@@H](N(C)C)C1,"enzyme activity, inhibitor",,1 µM,inhibition,0%
Cn1cnc(Br)c1C1=CN(c2ncnc3[nH]cnc23)CCS1,"enzyme activity, inhibitor, radiometric",,2 µM,inhibition,84.1%
COc1cc2ncnc(Nc3ccc(Oc4ccccc4)cc3C)c2cc1OC,"enzyme activity, inhibitor",,1 µM,inhibition,4%
CCN(CC)c1ccc(C2=NNC(=O)CC2C)cc1[N+](=O)[O-] (stereo not shown),"enzyme activity, inhibitor",,10 µM,remaining activity,89%
Cc1ccc(Nc2nccc(N(C)c3ccc4c(C)n(C)nc4c3)n2)cc1S(N)(=O)=O,"enzyme activity, inhibitor",,10 µM,inhibition,48%
COc1cccc2c(NCc3ccccc3)nc(-n3c(N)nc4ccccc43)nc12,"target engagement in cells, inhibitor, chemoproteomics",,20 mM,inhibition,2%
O=C(NCc1ncc(C(F)(F)F)cc1Cl)c1ccc2c(c1)C1(CCS(=O)(=O)CC1)[C@@H](C1CC1)N2S(=O)(=O)c1ccc(F)cc1,"cell-free assay, competition with immobilised ligand",,1 µM,remaining binding,100%
CNC(=O)c1cc(Oc2ccc(NC(=O)Nc3ccc(Cl)c(C(F)(F)F)c3)cc2)ccn1,cell-free assay,,0.5 µM,remaining signal,103%
Cc1ccc(C(=O)NCc2ccsc2)cc1C#Cc1cn(C(C)C)c2ncnc(N)c12,"enzyme activity, inhibitor",,1 µM,activity vs control,91%
Nc1ncnc2occ(-c3ccc(NC(=O)Nc4cc(C(F)(F)F)ccc4F)cc3)c12,"enzyme activity, inhibitor",,20 µM,remaining activity,17%
O=C(N1CCS(=O)(=O)CC1)N1C[C@H](c2ccc(OC(F)(F)F)cc2)C[C@H](c2nc(C3CC3)no2)C1,"cell-free assay, competition with immobilised ligand",,1 µM,remaining binding,100%
CNc1cc(Oc2cc(C(=O)Nc3cc(N4CCN(C)CC4)cc(C(F)(F)F)c3)ccc2C)ncn1,"target engagement in cells, inhibitor, chemoproteomics",Huh-7,1 µM,inhibition,-23.9%
O=C(Nc1cnc(Oc2ccc(F)cc2)nc1)N1CCc2ncccc2[C@@H]1c1ccc(F)cc1,"cell-free assay, competition with immobilised ligand",,1 µM,remaining binding,93%
Cc1cnc(NC2CCOCC2)nc1-n1cnc(C(=O)NC(CN)c2cc(F)cc(Cl)c2)c1 (stereo not shown),"enzyme activity, inhibitor, radiometric",,1 µM,remaining activity,8%
CO[C@@H](C)c1c(Nc2ccc([C@@H](N(C)C(=O)C3CCS(=O)(=O)CC3)C(F)(F)F)cc2)cnc2cc(Cl)nn12,"cell-free assay, competition with immobilised ligand",,1 µM,remaining binding,94%
O=C1Nc2ccc(Cl)cc2C1=Cc1cc(Cl)c(O)c(Cl)c1,cell-free assay,,0.5 µM,remaining signal,76.1%
Cc1ccc(NC(=O)c2ccc(C)c(C(F)(F)F)c2)cc1C#Cc1nn(C2CCC(O)CC2)c2ncnc(N)c12 (stereo not shown),"cell-free assay, inhibitor",,10 µM,remaining signal,79%
CS(=O)(=O)N1CCCC(NC(=O)[C@H](CCC2CCCCC2)NC(=O)c2ccc(CNC(=O)c3cnc4ccccn34)cc2)C1 (stereo partly shown),"cell-free assay, competition with immobilised ligand",,0.1 µM,remaining binding,100%
